High-throughput results deposited in PubChem by several laboratories.
This is a sample that favours compounds with a hit; in the whole collection about 9.4% have one here.
Mdm2-MdmX inh = human Mdm2/MdmX binding inhibition. SaOS-2 split-luciferase Mdm2/MdmX complementation, luminescence. 330,000 compounds, 3% hits. inhibition, % at 8 µM;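 active = inhibition of at least 50% at 8 µM in the primary screen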
CSC inhib = blocks cancer stem cells | cancer stem cell-like cells viability, luminescence | inhibition, % at 7.5 µM | 300,000 compounds, 1.1% hits; in the data active = inhibition above about 75%; tested in HMLE shEcad cells
SKKanGAS inh = inhibitors of SKKanGAS S. pyogenes growth in kanamycin (SK-promoter or general growth effect); BacTiter-Glo, 6 h; 300,000 compounds, 1.3% hits; inhibition, % at 7.5 µM;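 active = mean replicate score, as percent of positive control median, at least 50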;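 also: strain carries kanamycin resistance gene driven by streptokinase promoter and grows in 40 µg/ml kanamycin; loss of luminescence reflects streptokinase promoter inhibition or plain growth inhibition; 0% = median of DMSO wells and 100% = positive control at its reference dose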
T cruzi inh = T. cruzi replication inhibition; T. cruzi beta-gal in NIH3T3, luminescence, 90 h; inhibition, % (test concentration not listed); AID 1885; 300,000 compounds, 1.4% hits;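 active = mean inhibition across valid replicates above about 55%, limit read from the data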;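 also: signal also drops with host cell toxicity which is not excluded here; 0% = plate median of DMSO wells and 100% = zero luminescence signal; higher percent means less beta-gal luminescence so fewer parasites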
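Incubation – ≥90 h infection period, 3 h prior cell attachment · System – NIH/3T3 fibroblasts plus reporter T. cruzi · Doses – compound pinned at 50 nL/well, DMSO · Read-out basis – percent inhibition of parasite-derived β-gal signal · Signal – luminescent β-galactosidase signal after 60 min lysis · Also added – 5000 T. cruzi trypomastigotes/well · Medium – Low-serum DMEM with 2% FBS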
Beta cell apopt = blocks beta cell apoptosis; 300,000 compounds, 0.8% hits; AID 435005; protection from apoptosis, % (test concentration not listed); INS-1E cytokine-induced death, ATP luminescence, 48 h; percent of positive-control rescue, neutral wells zero;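 active = Every replicate reaches about 75%, or at least half do and their mean reaches it too, limit read from the data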;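 also: 0% = cytokine-treated negative control wells and 100% = positive control rescue; higher means more ATP so stronger rescue from cytokine killing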
Lmaj promast = inhibitors of Leishmania major promastigote growth; inhibition, % at 10 µM; 200,000 compounds, 9% hits; Leishmania major promastigotes, resazurin fluorescence viability; in the data active = inhibition above about 50%;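 also: promastigotes grown with compound for 44 hours at 28 °C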
An asterisk follows results filed as active; ? = inconclusive; . = not tested or not shown.

SMILES	Mdm2-MdmX inh	CSC inhib	SKKanGAS inh	T cruzi inh	Beta cell apopt	Lmaj promast
COc1ccc(C(=O)CCN2CCc3cc(OC)c(OC)cc3C2)cc1	26.2	7.3	0.1	45.9	-26.9	67.4*
Nc1ccccc1Nc1cc(-c2cccc(Cl)c2)nn1-c1ccccc1	-18.5	47.2	9.5	57.1*	4.0	10.6
O=C1N/C(=N\c2ccccn2)SC1Cc1ccc(Cl)cc1 (stereo not given)	23.2	11.4	50.1*	-2.0	13.2	-5.3
COc1cc(/C=C/c2nnc3c4ccccc4ncn23)cc(OC)c1OC	11.1	-0.7	0.9	1.0	12.4	5.1
Cc1cc(C)n(-c2ccc(C(=O)NCC(=O)Nc3cc(Cl)ccc3Cl)cc2)n1	-0.8	-0.2	.	.	-2.5	.
COc1cc(CNCCN2CCOCC2)ccc1OCc1cccc(Cl)c1	3.4	-6.6	1.3	24.3	-1.9	95.5*
C=CCNc1nc(N(c2ccccc2)c2ccccc2)nc(-n2ccnc2)n1	19.4	49.6	18.2	36.1	0.4	54.8*
Cc1cccc(N2CCN(C(=O)Cc3ccc(-n4c(=O)[nH]c5ccsc5c4=O)cc3)CC2)c1C	22.2	.	14.3	3.4	9.7	-1.6
CN(C)CCCN(C(=O)c1cc2ccccc2oc1=O)c1nc2c(F)cccc2s1	15.1	.	-0.4	55.9*	-9.4	-2.8
Fc1ccc(NC(=S)NC2CCN(Cc3ccccc3)CC2)cc1	-1.3	.	1.1	.	2.5	89.4*
CCC(C(=O)NN1C(=O)c2ccccc2C1=O)c1ccccc1 (stereo not given)	19.0	-10.3	1.0	-6.2	-8.9	0.1
COc1ccc(NC(=O)Cc2ccccc2)cn1	0.5	-5.4	-3.1	-5.8	1.3	-3.0
COc1ccccc1N1CCN(CC(O)c2ccc3cc[nH]c3c2)CC1 (stereo not given)	16.9	16.8	0.2	-32.9	-2.0	89.2*
CN1CCN(CC(O)COc2ccccc2)CC1 (stereo not given)	2.9	-12.1	1.0	29.0	-2.2	.
CN1CCN(CCCC(=O)c2ccc(C3CCCC3)cc2)CC1	-3.2	56.4	-15.0	30.2	0.1	97.1*
O=C(NC1CCCCC1)N1CCN(CCc2ccccc2)CC1	8.9	6.9	-2.1	-4.6	1.2	60.2*
C=Cc1ccc2c(c1)N(C)C(=C)S2	6.8	-11.5	3.1	6.5	-10.8	-5.6
CCc1cccc(OCCCCNCCO)c1	-9.4	-3.1	-0.2	-17.0	.	91.3*
O=C1CCCc2c1[nH]c1ccc(CN3CCCCC3)cc21	49.8	-1.2	3.7	?	-3.7	59.3*
Cc1ccc(NC2=CC(=O)C(=O)c3ccccc32)cc1	-7.0	-7.6	24.1	-7.4	100.2*	99.0*
CCCN1CCC(=O)N([C@H](CSc2ccc(OC)cc2)c2ccccc2)CC1	11.1	5.7	2.7	-4.3	2.9	.
CC(C)C[C@@H](CO)N1CCN(CC(C)C)CCC1=O	14.6	1.1	0.2	-12.9	-6.7	.
Cc1ccc2nc(COC(=O)c3cnccn3)cc(=O)n2c1	12.8	-29.7	.	.	-2.3	.
O=C(NCc1cccnc1)c1nc(-c2ccccc2)n(-c2ccccc2)n1	-6.0	14.2	5.9	-3.0	-1.1	.
Cc1ccc(-n2cc(-c3ccccc3)c3c(N4CCOCC4)ncnc32)cc1	.	.	2.3	1.5	.	13.8
SMILES	Mdm2-MdmX inh	CSC inhib	SKKanGAS inh	T cruzi inh	Beta cell apopt	Lmaj promast
COc1ccc(OC(=O)c2cnc3n(c2=O)CCS3)cc1	-19.7	1.2	6.4	-6.3	-7.9	.
CCn1c(SCC(=O)Nc2ccc(Br)cn2)nnc1C1CC1	6.2	-3.0	1.0	4.4	-2.5	.
CC(C)(C)NC(=S)NNC(=O)c1cccc(Br)c1	-19.9	-9.2	-1.9	11.6	13.8	-4.2
Cc1ccc(C)c(NC(=S)NC(NC(=O)OCc2ccccc2)C(Cl)(Cl)Cl)c1 (stereo not given)	-4.5	-19.0	13.6	17.3	1.8	57.6*
CC(O)CNc1nc2sc3c(c2c(=O)n1CCc1ccccc1)CCCCC3 (stereo not given)	6.7	58.5	12.5	56.9*	4.6	22.3
CC(=O)N1CCN(c2nc(-c3cccs3)nc3ccccc23)CC1	-6.3	17.1	9.3	-10.0	-3.3	76.9*
Oc1ccc(/C=N/Nc2ccnc3cc(Cl)ccc23)c(O)c1	27.1	10.1	0.1	-20.5	21.4	.
COC(=O)c1ccc(/C=C/c2c(-c3ccc(OC)cc3)oc3ccc(N4CCOCC4)cc23)cc1	32.9	109.0*	11.2	43.4	5.7	.
CCOC(=O)C1=C2NC(=O)c3ccccc3N2C(=O)C1	-23.7	-2.9	-5.9	-13.3	0.3	-6.2
Cn1nc([N+](=O)[O-])c(C(C#N)c2ccccn2)c(Cl)c1=O (stereo not given)	22.8	88.4*	.	63.8*	-39.7	100.3*
CC1(C)CC2CC(C)(CN2C(=O)c2ccc([N+](=O)[O-])cc2[N+](=O)[O-])C1 (stereo not given)	-2.4	-6.3	-15.5	97.4*	-3.0	52.1*
Cn1ccc(CC(=O)N2CCC(N3CCC(C(=O)N4CCCC4)CC3)CC2)c1	5.2	-2.9	-4.3	-12.1	0.8	.
Cc1cc(NC(=O)c2ccc(S(=O)(=O)N3CCc4ccccc43)cc2)no1	29.2	-32.8	28.4	18.6	1.9	14.5
O=S(=O)(Nc1ccncc1)c1cc(Cl)c(Cl)cc1Cl	-8.7	-10.3	-1.1	-6.8	-1.8	.
COc1cc(C=C(c2nc3ccccc3s2)c2nc3ccccc3s2)ccc1O	16.6	93.6*	18.0	35.4	-1.5	96.8*
COc1ccc(CC(=O)Oc2ccc(C(C)C)cc2)cc1S(=O)(=O)N1CCOCC1	-3.6	.	5.9	-2.7	-17.7	.
CC1CCN(CCCCOc2ccc([N+](=O)[O-])cc2)CC1	-0.9	33.2	-6.7	19.9	1.6	91.3*
CCN(CC)c1nc(=S)nc(NC(C)(C)C)[nH]1	-19.1	-3.0	9.7	27.2	0.2	94.7*
O=C(Nc1ccc(-c2ccccc2)cc1)c1ccc2c(c1)S(=O)(=O)c1ccccc1C2=O	43.0	12.3	4.8	-8.3	-0.5	.
S=c1[nH]ccn1-c1c(Cl)cccc1Cl	-17.8	-4.0	-5.5	-5.3	-6.7	.
Cn1cc(Br)c(-c2cccc(N3C(=O)CCCC3=O)c2)n1	16.5	-15.9	-2.7	-31.9	-6.6	.
Clc1ccc(Cl)c(OCCCCNCc2ccccc2)c1	29.9	38.5	3.8	28.5	6.1	98.0*
S=C(Nc1ccc(Oc2ccccc2)cc1)NC1CCCCCC1	.	95.3*	18.1	11.2	5.6	15.7
Cc1ccc(C(C)n2cc(C(=O)NCCN3CCN(C)CC3)nn2)cc1 (stereo not given)	2.9	55.6	9.2	-48.7	-5.2	92.0*
